Measurements from ChEMBL document CHEMBL1125545, “4-Methyl-3-(arylsulfonyl)furoxans: a new class of potent inhibitors of platelet aggregation” (J Med Chem, 1992).

Species: Homo sapiens
Test: Inhibition of arachidonic acid (AA) induced human platelet aggregation.
Format: functional
Method in brief: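 Human PRP (pH 7.6; 200g, 15 min at room temperature) with platelet counts matched. Compound in DMSO-ethanol given 5 min before 1 mM arachidonic acid, with a solvent control. Aggregation followed by Born light-transmission aggregometry, IC50 derived from the aggregation traces. At least four repeats, each with platelets from a different donor.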

SODIUM NITROPRUSSIDE
IC50: 1000 nM
